Measurements of several laboratories.
Compare with care: the assays were run in different laboratories.
Target: Ephrin type-A receptor 1 (EPHA1, Homo sapiens, UniProt P21709)
Sequence (P21709 26-976, as in one of the studies): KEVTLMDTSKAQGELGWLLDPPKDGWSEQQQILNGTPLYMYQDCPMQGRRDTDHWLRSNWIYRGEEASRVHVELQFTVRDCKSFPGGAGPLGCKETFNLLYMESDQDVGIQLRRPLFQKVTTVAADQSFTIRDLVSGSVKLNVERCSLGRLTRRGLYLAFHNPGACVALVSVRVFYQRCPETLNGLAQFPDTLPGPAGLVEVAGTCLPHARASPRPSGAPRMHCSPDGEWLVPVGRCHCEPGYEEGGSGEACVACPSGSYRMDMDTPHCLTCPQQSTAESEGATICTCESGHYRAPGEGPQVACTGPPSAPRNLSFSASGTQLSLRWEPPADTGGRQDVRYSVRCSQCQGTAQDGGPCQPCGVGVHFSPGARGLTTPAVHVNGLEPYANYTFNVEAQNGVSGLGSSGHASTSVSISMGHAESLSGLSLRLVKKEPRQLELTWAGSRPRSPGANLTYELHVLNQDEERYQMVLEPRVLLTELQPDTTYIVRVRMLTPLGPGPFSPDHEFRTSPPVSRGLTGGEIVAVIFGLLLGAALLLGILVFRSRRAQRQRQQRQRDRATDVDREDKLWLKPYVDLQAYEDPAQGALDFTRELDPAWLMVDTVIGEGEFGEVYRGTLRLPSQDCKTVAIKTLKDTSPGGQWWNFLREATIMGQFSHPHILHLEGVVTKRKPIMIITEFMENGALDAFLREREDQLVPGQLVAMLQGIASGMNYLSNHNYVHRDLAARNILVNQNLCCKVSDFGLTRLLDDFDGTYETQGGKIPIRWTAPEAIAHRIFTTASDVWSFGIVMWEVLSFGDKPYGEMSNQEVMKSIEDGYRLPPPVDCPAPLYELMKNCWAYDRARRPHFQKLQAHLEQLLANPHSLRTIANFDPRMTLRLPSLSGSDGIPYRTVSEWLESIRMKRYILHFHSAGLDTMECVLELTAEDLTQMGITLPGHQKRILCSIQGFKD

O=C1NC(=O)c2cc(Nc3ccc(F)cc3)c(Nc3ccc(F)cc3)cc21
remaining signal (cell-free assay; 0.5 µM): 97.4%

CNC(=O)c1cc(Oc2ccc(NC(=O)Nc3ccc(Cl)c(C(F)(F)F)c3)cc2)ccn1
inhibition (enzyme activity; inhibitor; 0.3 µM): 23%

CC(C)(C)c1nc(-c2cccc(NS(=O)(=O)c3c(F)cccc3F)c2F)c(-c2ccnc(N)n2)s1
remaining activity (enzyme activity; inhibitor; radiometric; 1 µM): 81%

Nc1c(C(=O)NCc2ccc(C(=O)NCCCC3CCCCC3)cc2)cnn1-c1ccccc1
remaining binding (cell-free assay; competition with immobilised ligand; 0.1 µM): 100%

O=C1Nc2ccc(Cl)cc2C1=Cc1cc(Cl)c(O)c(Cl)c1
remaining signal (cell-free assay; 0.5 µM): 88.9%

CCN(CC)CCNC(=O)c1c(C)[nH]c(/C=C2\C(=O)Nc3ccc(F)cc32)c1C
inhibition (enzyme activity; inhibitor; 0.3 µM): 1%

O=C(Nc1cnn(-c2csc(C(=O)NC3COC3)c2)c1)Nc1c(F)cccc1Cl
remaining activity (enzyme activity; inhibitor; 5 µM): 88.4%

C[C@@H]1CN(c2cc(-c3nn(C)c4ccc(OC5(C)CC5)cc34)ncn2)C[C@H](C)O1
remaining binding (cell-free assay; competition with immobilised ligand; 1 µM): 100%

COc1cc2ncnc(Nc3ccc(Oc4ccccc4)c(C)c3C)c2cc1OC
inhibition (enzyme activity; inhibitor; 1 µM): 8%

COc1ccc2c(c1)O[C@H](c1ccc(OC)c(OC)c1)C[C@@H]2NC(=O)C1(c2ccc3c(c2)OC(F)(F)O3)CC1
remaining binding (cell-free assay; competition with immobilised ligand; 1 µM): 88%

CC/C(=N\NC(=O)NCc1cccc(O)c1)c1ccc(O)c(C)c1O
inhibition (enzyme activity; inhibitor; 0.1 µM): -1.2%

Cc1ccc(C(=O)Nc2ccc(CN3CCN(C)CC3)c(C(F)(F)F)c2)cc1C#Cc1cnc2cccnn12
remaining signal (cell-free assay; 23.5 nM): 55%

CCCS(=O)(=O)Nc1ccc(F)c(C(=O)c2c[nH]c3ncc(-c4ccc(Cl)cc4)cc23)c1F
inhibition (enzyme activity; inhibitor; 1 µM): < 10%

COc1cccc2c(NCc3ccccc3)nc(-n3c(N)nc4ccccc43)nc12
inhibition (target engagement in cells; inhibitor; chemoproteomics; 20 mM): -22.2%

CN1CCN(c2cnc3c(C4CCN(C(=O)c5ccc(OC(F)(F)F)cc5N)CC4)ncnc3c2)CC1
remaining binding (cell-free assay; competition with immobilised ligand; 1 µM): 95%

Cc1cnc(NC2CCOCC2)nc1-n1cnc(C(=O)NC(CN)c2cc(F)cc(Cl)c2)c1 (stereo not drawn)
remaining activity (enzyme activity; inhibitor; radiometric; 1 µM): 99%

O=C(N[C@H]1CCCCC/C=C\C2C[C@@]2(C(=O)O)NC(=O)[C@@H]2C[C@@H](Oc3ccncc3)CN2C1=O)OC1CCCC1 (stereo partly drawn)
remaining binding (cell-free assay; competition with immobilised ligand; 1 µM): 90%

COc1cc(-c2cc(-c3ccc(N4CCNCC4)cc3)cnc2C)cc(OC)c1OC
inhibition (enzyme activity; inhibitor; 0.1 µM): 3%
